# In ChEMBL document CHEMBL4706509, “Oligosaccharide-camptothecin conjugates as potential antineoplastic drugs: Design, synthesis and biological evaluation” (Eur J Med Chem, 2020):
# Activity calls are given as the source filed them. The calls are words filed in the database; no cut-off is given here.
# Tests used:
# HepG2 = assay: Antitumor activity against human HepG2 cells assessed as inhibition of cell growth measured after 48 hrs by MTT assay; assay type: functional, cell-based; conditions: HepG2, 48 h
# Method in brief: (§1)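 MTT assay; cells seeded in 96-well plates, exposed 48 h to freshly prepared compound at five concentrations, four replicate wells each; MTT (5 mg/mL) added for 4 h, formazan dissolved in DMSO, absorbance at 490 nm. IC50 by nonlinear regression; mean of three independent experiments.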
# HEK293 = assay: Cytotoxicity against human HEK293 cells assessed as reduction in cell viability measured after 48 hrs by MTT assay; assay type: cell-based; conditions: HEK293, 48 h; method in brief: as §1
# SW1990 = assay: Antitumor activity against human SW1990 cells assessed as inhibition of cell growth measured after 48 hrs by MTT assay; assay type: functional, cell-based; conditions: SW1990, 48 h; method in brief: as §1
# HCT-116 = assay: Antitumor activity against human HCT-116 cells assessed as inhibition of cell growth measured after 48 hrs by MTT assay; assay type: functional, cell-based; conditions: HCT-116, 48 h; method in brief: as §1
# [1] = target: T1, DNA topoisomerase 1 (Homo sapiens) (UniProt P11387); assay: Inhibition of human recombinant Topoisomerase 1 using supercoiled pBR322 DNA as substrate at 100 uM incubated for 30 mins by ethidium bromide staining based agarose gel electrophoresis
# T1 sequence (whole entry): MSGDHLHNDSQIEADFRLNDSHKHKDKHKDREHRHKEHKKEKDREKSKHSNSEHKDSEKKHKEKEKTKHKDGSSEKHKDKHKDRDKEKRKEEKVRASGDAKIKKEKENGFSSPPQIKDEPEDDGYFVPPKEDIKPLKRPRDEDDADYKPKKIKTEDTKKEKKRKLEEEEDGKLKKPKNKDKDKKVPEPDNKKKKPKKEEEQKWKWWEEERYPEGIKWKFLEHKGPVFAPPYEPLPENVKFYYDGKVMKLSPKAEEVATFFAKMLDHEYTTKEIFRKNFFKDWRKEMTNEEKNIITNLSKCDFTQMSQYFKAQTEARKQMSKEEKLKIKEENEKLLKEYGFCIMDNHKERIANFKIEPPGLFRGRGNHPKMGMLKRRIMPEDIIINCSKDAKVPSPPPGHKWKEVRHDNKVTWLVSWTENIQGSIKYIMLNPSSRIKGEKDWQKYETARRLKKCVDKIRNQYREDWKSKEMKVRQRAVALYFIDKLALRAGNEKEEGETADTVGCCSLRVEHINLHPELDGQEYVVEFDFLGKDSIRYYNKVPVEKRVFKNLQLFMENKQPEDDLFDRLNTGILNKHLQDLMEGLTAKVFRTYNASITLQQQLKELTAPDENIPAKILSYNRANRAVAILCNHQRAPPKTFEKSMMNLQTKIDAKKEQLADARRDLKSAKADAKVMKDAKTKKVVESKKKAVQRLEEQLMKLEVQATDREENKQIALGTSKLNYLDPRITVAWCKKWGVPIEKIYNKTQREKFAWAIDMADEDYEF
# Method in brief: (§2)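 Cell-free relaxation assay: 1 U recombinant human Topo I with 0.5 µg supercoiled pBR322 in Topo I buffer (Tris-HCl pH 8.0, KCl, MgCl2, DTT, 0.1% BSA), 37 °C for 30 min. 10-HCPT and irinotecan as positive controls. Supercoiled, relaxed and nicked forms resolved on 0.8% agarose in TAE, 90 V for 2 h, ethidium bromide stained.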
# [2] = Stability of compound in 10% phosphate buffer assessed as proportion of lactone form level at pH 7.4 measured after 48 hrs by HPLC analysis; assay type: physicochemical; conditions: read-out: Drug metabolism
# Method in brief: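 1.0 mg dissolved in 50 mL 0.1 M phosphate buffer, pH 7.4, and shaken at 37 °C. […] Lactone versus carboxylate (ring-opened) form quantified by HPLC area normalisation. Mean of triplicate determinations.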
# [3] = Aqueous solubility of the compound in 0.1 M Na2HPO4 solution at pH 7.4 incubated for 24 hrs by HPLC analysis; assay type: physicochemical; conditions: buffer, pH 7.4, 24 h
# Method in brief: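 Excess solid shaken in 0.2 mL 0.1 M phosphate buffer, pH 7.4, at 25 °C for 24 h, then filtered. Filtrate (100 µL) diluted to 1.5 mL and analysed by isocratic HPLC (CH3CN:H2O 40/60, 1.0 mL/min, 35 °C column, 254 nm). Concentration read from a calibration curve built from DMSO standards. Values are the mean of triplicate determinations, in mg/mL.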
# [4] = target: T1, DNA topoisomerase 1 (Homo sapiens); assay: Inhibition of human recombinant Topoisomerase 1 using supercoiled pBR322 DNA as substrate at 50 uM incubated for 30 mins by ethidium bromide staining based agarose gel electrophoresis; method in brief: as §2
Compound,IC50 (HepG2),IC50 (HEK293),IC50 (SW1990),IC50 (HCT-116),inhibition [1],remaining at 48 h [2],solubility [3],inhibition [4]
CC[C@@]1(OC(=O)NCCO[C@@H]2O[C@H](CO)[C@@H](O)[C@H](OC(N)=O)[C@@H]2O)C(=O)OCc2c1cc1n(c2=O)Cc2cc3ccccc3nc2-1,11.6 µM,3.2 µM,32.8 µM,2.3 µM,–,–,–,–
CC[C@@]1(O)C(=O)OCc2c1cc1n(c2=O)Cc2cc3cc(O)ccc3nc2-1,–,–,–,–,Active,–,–,–
CC[C@@]1(OC(=O)NCCOCCOCCO[C@@H]2O[C@H](CO)[C@@H](O)[C@H](O)[C@@H]2O)C(=O)OCc2c1cc1n(c2=O)Cc2cc3ccccc3nc2-1,0.8 µM,0.6 µM,16.3 µM,0.5 µM,–,–,–,–
CC[C@@]1(OC(=O)NCCO[C@@H]2O[C@H](CO)[C@H](O)[C@H](O)[C@H]2O)C(=O)OCc2c1cc1n(c2=O)Cc2cc3ccccc3nc2-1,4.9 µM,2.2 µM,9.3 µM,4.1 µM,–,–,–,–
CC[C@@]1(OC(=O)NCCOCCO[C@@H]2O[C@H](COC(C)=O)[C@@H](OC(C)=O)[C@H](OC(N)=O)[C@@H]2OC(C)=O)C(=O)OCc2c1cc1n(c2=O)Cc2cc3ccccc3nc2-1,3.7 µM,50.2 µM,7.6 µM,3.6 µM,–,–,–,–
"CC[C@@]1(OC(=O)NCCOCCOC2O[C@H](COC(C)=O)[C@@H](OC(C)=O)[C@H](OC(C)=O)[C@@H]2OC(C)=O)C(=O)OCc2c1cc1n(c2=O)Cc2cc3ccccc3nc2-1 (single isomer, unassigned)",4.8 µM,20.6 µM,10.3 µM,4.4 µM,–,–,–,–
CC[C@@]1(OC(=O)NCCO[C@@H]2O[C@H](COC(C)=O)[C@@H](OC(C)=O)[C@H](OC(C)=O)[C@@H]2OC(C)=O)C(=O)OCc2c1cc1n(c2=O)Cc2cc3ccccc3nc2-1,4.3 µM,2.3 µM,9.7 µM,7.5 µM,–,–,–,–
CC[C@@]1(OC(=O)NCCOCCOCCO[C@@H]2O[C@H](COC(C)=O)[C@@H](OC(C)=O)[C@H](OC(C)=O)[C@H]2OC(C)=O)C(=O)OCc2c1cc1n(c2=O)Cc2cc3ccccc3nc2-1,0.7 µM,0.6 µM,4.5 µM,0.8 µM,–,–,–,–
CC[C@@]1(OC(=O)NCCO[C@@H]2O[C@H](COC(C)=O)[C@H](OC(C)=O)[C@H](OC(C)=O)[C@H]2OC(C)=O)C(=O)OCc2c1cc1n(c2=O)Cc2cc3ccccc3nc2-1,60.2 µM,8.6 µM,37.5 µM,29.5 µM,–,–,–,–
CC[C@@]1(O)C(=O)OCc2c1cc1n(c2=O)Cc2cc3ccccc3nc2-1 [CAMPTOTHECIN],0.4 µM,0.6 µM,0.2 µM,0.4 µM,–,5%,60 µg/mL,–
CC[C@@]1(OC(=O)NCCO[C@@H]2O[C@H](COC(C)=O)[C@@H](OC(C)=O)[C@H](OC(N)=O)[C@@H]2OC(C)=O)C(=O)OCc2c1cc1n(c2=O)Cc2cc3ccccc3nc2-1,18.5 µM,3.9 µM,20.6 µM,10.8 µM,–,–,–,–
CC[C@@]1(OC(=O)NCCOCCO[C@@H]2O[C@H](CO)[C@@H](O)[C@H](O)[C@H]2O)C(=O)OCc2c1cc1n(c2=O)Cc2cc3ccccc3nc2-1,1.2 µM,24.6 µM,9.6 µM,0.5 µM,–,–,–,–
CC[C@@]1(OC(=O)NCCOCCOCCO[C@@H]2O[C@H](CO)[C@@H](O)[C@H](OC(N)=O)[C@@H]2O)C(=O)OCc2c1cc1n(c2=O)Cc2cc3ccccc3nc2-1,0.8 µM,0.4 µM,18.2 µM,0.9 µM,–,–,–,–
CC[C@@]1(OC(=O)NCCOCCOCCO[C@@H]2O[C@H](COC(C)=O)[C@@H](OC(C)=O)[C@H](OC(C)=O)[C@@H]2OC(C)=O)C(=O)OCc2c1cc1n(c2=O)Cc2cc3ccccc3nc2-1,1.6 µM,3.4 µM,28.9 µM,0.6 µM,–,–,–,–
"CC[C@@]1(OC(=O)NCCOCCOCCOC2O[C@H](COC(C)=O)[C@@H](OC(C)=O)[C@H](OC(N)=O)[C@@H]2OC(C)=O)C(=O)OCc2c1cc1n(c2=O)Cc2cc3ccccc3nc2-1 (single isomer, unassigned)",1.8 µM,3.4 µM,31.4 µM,4.6 µM,–,–,–,–
CC[C@@]1(OC(=O)NCCOCCOCCO[C@@H]2O[C@H](COC(C)=O)[C@H](OC(C)=O)[C@H](OC(C)=O)[C@H]2OC(C)=O)C(=O)OCc2c1cc1n(c2=O)Cc2cc3ccccc3nc2-1,0.7 µM,0.8 µM,8.3 µM,0.9 µM,Active,–,–,–
CC[C@@]1(OC(=O)NCCOCCOCCO[C@@H]2O[C@H](CO)[C@H](O)[C@H](O)[C@H]2O)C(=O)OCc2c1cc1n(c2=O)Cc2cc3ccccc3nc2-1,1.2 µM,0.7 µM,19.9 µM,8.2 µM,Active,–,–,–
CC[C@@]1(OC(=O)NCCOCCOCCO[C@@H]2O[C@H](CO)[C@@H](O)[C@H](O)[C@H]2O)C(=O)OCc2c1cc1n(c2=O)Cc2cc3ccccc3nc2-1,1.3 µM,0.7 µM,12.5 µM,4.8 µM,–,–,–,–
CC[C@@]1(OC(=O)NCCO[C@@H]2O[C@H](COC(C)=O)[C@@H](OC(C)=O)[C@H](OC(C)=O)[C@H]2OC(C)=O)C(=O)OCc2c1cc1n(c2=O)Cc2cc3ccccc3nc2-1,29.9 µM,29.5 µM,24.8 µM,15 µM,–,–,–,–
CC[C@@]1(OC(=O)NCCOCCO[C@@H]2O[C@H](CO)[C@@H](O)[C@H](O)[C@@H]2O)C(=O)OCc2c1cc1n(c2=O)Cc2cc3ccccc3nc2-1,0.3 µM,22.4 µM,3.2 µM,5.6 µM,–,–,–,–
CC[C@@]1(OC(=O)NCCO[C@@H]2O[C@H](COC(C)=O)[C@@H](OC(C)=O)[C@H](OC(C)=O)[C@@H]2O[C@H]2O[C@H](COC(C)=O)[C@@H](OC(C)=O)[C@H](OC(N)=O)[C@H]2OC(C)=O)C(=O)OCc2c1cc1n(c2=O)Cc2cc3ccccc3nc2-1,4.2 µM,1.6 µM,25.1 µM,6.7 µM,Active,–,–,–
"CC[C@@]1(OC(=O)NCCOCCOC2O[C@H](COC(C)=O)[C@@H](OC(C)=O)[C@H](OC(C)=O)[C@H]2OC(C)=O)C(=O)OCc2c1cc1n(c2=O)Cc2cc3ccccc3nc2-1 (single isomer, unassigned)",2.1 µM,12.3 µM,10.3 µM,4.2 µM,–,–,–,–
CC[C@@]1(OC(=O)NCCO[C@@H]2O[C@H](CO)[C@@H](O)[C@H](O)[C@@H]2O)C(=O)OCc2c1cc1n(c2=O)Cc2cc3ccccc3nc2-1,10.3 µM,5.8 µM,20.4 µM,8.2 µM,–,–,–,–
CC[C@@]1(OC(=O)NCCOCCO[C@@H]2O[C@H](CO)[C@H](O)[C@H](O)[C@H]2O)C(=O)OCc2c1cc1n(c2=O)Cc2cc3ccccc3nc2-1,2.8 µM,43.5 µM,10.6 µM,2.6 µM,–,–,–,–
CC[C@@]1(OC(=O)NCCOCCO[C@@H]2O[C@H](COC(C)=O)[C@@H](OC(C)=O)[C@H](OC(C)=O)[C@@H]2O[C@H]2O[C@H](COC(C)=O)[C@@H](OC(C)=O)[C@H](OC(N)=O)[C@H]2OC(C)=O)C(=O)OCc2c1cc1n(c2=O)Cc2cc3ccccc3nc2-1,1.6 µM,1.5 µM,11.3 µM,1.3 µM,Active,–,–,Active
CC[C@@]1(OC(=O)NCCO[C@@H]2O[C@H](CO)[C@@H](O)[C@H](O)[C@H]2O)C(=O)OCc2c1cc1n(c2=O)Cc2cc3ccccc3nc2-1,3.8 µM,3.5 µM,10.3 µM,4.3 µM,–,–,–,–
